Tests used:
Format in all cases: functional, cell-based
MDA-MB-231 [1] = experiment: Cytotoxicity against human MDA-MB-231 cells after 96 hrs under normoxic condition by MTT assay
In short: (§1)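 MTT viability assay in HT-29 (high CA IX) and MDA-MB-231 (normal CA IX) cells under normoxic and hypoxic conditions; IC50 values reported.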

HT-29 [2] = experiment: Cytotoxicity against human HT-29 cells after 96 hrs under hypoxic condition by MTT assay; in short: as §1
HT-29 [3] = experiment: Cytotoxicity against human HT-29 cells after 96 hrs under normoxic condition by MTT assay; in short: as §1
MDA-MB-231 [4] = experiment: Cytotoxicity against human MDA-MB-231 cells after 96 hrs under hypoxic condition by MTT assay; in short: as §1
[5] = Homo sapiens, MDA-MB-231, 96 h, read-out: IC50
[6] = Homo sapiens, HT-29, 96 h, read-out: IC50

Structure (SMILES)	IC50 (MDA-MB-231 [1]; [5]) [µM]	IC50 (HT-29 [2]; [6]) [µM]	IC50 (HT-29 [3]; [6]) [µM]	IC50 (MDA-MB-231 [4]; [5]) [µM]	IC50 (MDA-MB-231 [1]; mda-mb-231)	IC50 (HT-29 [2]; ht-29)	IC50 (HT-29 [3]; ht-29)	IC50 (MDA-MB-231 [4]; mda-mb-231)
Cc1c(C)c2ccc(OCCn3cc(CCO[C@H]4O[C@@H]5O[C@@]6(C)CC[C@H]7[C@H](C)CC[C@@H]([C@H]4C)[C@@]57OO6)nn3)cc2oc1=O	56.7	14.6	3.47	52.3	–	–	–	–
COC(=O)c1cc2ccc(OCCn3cc(CCO[C@H]4O[C@@H]5O[C@@]6(C)CC[C@H]7[C@H](C)CC[C@@H]([C@H]4C)[C@@]57OO6)nn3)cc2oc1=O	61	75.7	67.2	58.4	–	–	–	–
CCOC(=O)c1cc2ccc(O[C@H]3O[C@@H]4O[C@@]5(C)CC[C@H]6[C@H](C)CC[C@@H]([C@H]3C)[C@@]46OO5)cc2oc1=O	21.9	7.17	3.45	2.85	–	–	–	–
Cc1c(Cl)c(=O)oc2cc(-n3cc(CCO[C@H]4O[C@@H]5O[C@@]6(C)CC[C@H]7[C@H](C)CC[C@@H]([C@H]4C)[C@@]57OO6)nn3)ccc12	5.19	0.01	1.5	1.03	–	–	–	–
Cc1c(F)c(=O)oc2cc(-n3cc(CCO[C@H]4O[C@@H]5O[C@@]6(C)CC[C@H]7[C@H](C)CC[C@@H]([C@H]4C)[C@@]57OO6)nn3)ccc12	3.84	5.66	9.89	3.36	–	–	–	–
C[C@H]1[C@@H](OCCOc2ccc3c(C(F)(F)F)cc(=O)oc3c2)O[C@@H]2O[C@@]3(C)CC[C@H]4[C@H](C)CC[C@@H]1[C@@]24OO3	15.2	5.59	54.8	6.14	–	–	–	–
Cc1c(C)c2ccc(OCCO[C@H]3O[C@@H]4O[C@@]5(C)CC[C@H]6[C@H](C)CC[C@@H]([C@H]3C)[C@@]46OO5)cc2oc1=O	57.2	57.2	12.8	12.8	–	–	–	–
Cc1cc(=O)oc2cc(-n3cc(CO[C@H]4O[C@@H]5O[C@@]6(C)CC[C@H]7[C@H](C)CC[C@@H]([C@H]4C)[C@@]57OO6)nn3)ccc12	21.5	5.09	10.8	49.8	–	–	–	–
C[C@H]1[C@@H](OCCCOc2ccc3c(C(F)(F)F)cc(=O)oc3c2)O[C@@H]2O[C@@]3(C)CC[C@H]4[C@H](C)CC[C@@H]1[C@@]24OO3	13.6	1.19	4.57	8.86	–	–	–	–
Cc1c(Cl)c(=O)oc2cc(OCCCO[C@H]3O[C@@H]4O[C@@]5(C)CC[C@H]6[C@H](C)CC[C@@H]([C@H]3C)[C@@]46OO5)ccc12	0.6	8.05	2.55	2.38	–	–	–	–
Cc1c(C)c2ccc(-n3cc(CCO[C@H]4O[C@@H]5O[C@@]6(C)CC[C@H]7[C@H](C)CC[C@@H]([C@H]4C)[C@@]57OO6)nn3)cc2oc1=O	3.75	0.08	4.71	3.58	–	–	–	–
C[C@H]1[C@@H](Oc2ccc3c(C(F)(F)F)cc(=O)oc3c2)O[C@@H]2O[C@@]3(C)CC[C@H]4[C@H](C)CC[C@@H]1[C@@]24OO3	56.8	22.3	11.1	3.25	–	–	–	–
Cc1cc(=O)oc2cc(OCCCn3cc(CCO[C@H]4O[C@@H]5O[C@@]6(C)CC[C@H]7[C@H](C)CC[C@@H]([C@H]4C)[C@@]57OO6)nn3)ccc12	72.2	0.11	6.87	14.4	–	–	–	–
C[C@H]1[C@@H](OCCc2cn(-c3ccc4c(C(F)(F)F)cc(=O)oc4c3)nn2)O[C@@H]2O[C@@]3(C)CC[C@H]4[C@H](C)CC[C@@H]1[C@@]24OO3	1.85	10.3	6.07	95.7	–	–	–	–
Cc1cc(=O)oc2cc(OCCn3cc(CCO[C@H]4O[C@@H]5O[C@@]6(C)CC[C@H]7[C@H](C)CC[C@@H]([C@H]4C)[C@@]57OO6)nn3)ccc12	17	10.7	5.72	18.2	–	–	–	–
Cc1cc(=O)oc2cc(-n3cc(CCO[C@H]4O[C@@H]5O[C@@]6(C)CC[C@H]7[C@H](C)CC[C@@H]([C@H]4C)[C@@]57OO6)nn3)ccc12	3.78	10.9	8.95	9.96	–	–	–	–
Cc1c(Cl)c(=O)oc2cc(-n3cc(CO[C@H]4O[C@@H]5O[C@@]6(C)CC[C@H]7[C@H](C)CC[C@@H]([C@H]4C)[C@@]57OO6)nn3)ccc12	50.5	1.15	4.27	24.7	–	–	–	–
Cc1c(Cl)c(=O)oc2cc(OCCCn3cc(CCO[C@H]4O[C@@H]5O[C@@]6(C)CC[C@H]7[C@H](C)CC[C@@H]([C@H]4C)[C@@]57OO6)nn3)ccc12	31	1.68	1.19	6.07	–	–	–	–

Structure (SMILES)	IC50 (MDA-MB-231 [1]; [5]) [µM]	IC50 (HT-29 [2]; [6]) [µM]	IC50 (HT-29 [3]; [6]) [µM]	IC50 (MDA-MB-231 [4]; [5]) [µM]	IC50 (MDA-MB-231 [1]; mda-mb-231)	IC50 (HT-29 [2]; ht-29)	IC50 (HT-29 [3]; ht-29)	IC50 (MDA-MB-231 [4]; mda-mb-231)
COC(=O)c1cc2ccc(OCCCn3cc(CCO[C@H]4O[C@@H]5O[C@@]6(C)CC[C@H]7[C@H](C)CC[C@@H]([C@H]4C)[C@@]57OO6)nn3)cc2oc1=O	–	–	–	–	Nd(Insoluble)	Nd(Insoluble)	Nd(Insoluble)	Nd(Insoluble)
COc1cccc2c1C(=O)c1c(O)c3c(c(O)c1C2=O)C[C@@](O)(C(=O)CO)C[C@@H]3O[C@H]1C[C@H](N)[C@H](O)[C@H](C)O1 [DOXORUBICIN]	1.07	0.25	0.24	5.98	–	–	–	–
C[C@H]1[C@@H](OCc2cn(-c3ccc4c(C(F)(F)F)cc(=O)oc4c3)nn2)O[C@@H]2O[C@@]3(C)CC[C@H]4[C@H](C)CC[C@@H]1[C@@]24OO3	> 100	5.33	5.22	49.6	–	–	–	–
Cc1cc(=O)oc2cc(OCCCO[C@H]3O[C@@H]4O[C@@]5(C)CC[C@H]6[C@H](C)CC[C@@H]([C@H]3C)[C@@]46OO5)ccc12	30	8.71	13.8	22.9	–	–	–	–
C[C@H]1[C@@H](OCCc2cn(CCCOc3ccc4c(C(F)(F)F)cc(=O)oc4c3)nn2)O[C@@H]2O[C@@]3(C)CC[C@H]4[C@H](C)CC[C@@H]1[C@@]24OO3	32.5	4.29	5.88	6.58	–	–	–	–
Cc1c(Cl)c(=O)oc2cc(OCCO[C@H]3O[C@@H]4O[C@@]5(C)CC[C@H]6[C@H](C)CC[C@@H]([C@H]3C)[C@@]46OO5)ccc12	18	7.02	23.9	5.36	–	–	–	–
Cc1c(Cl)c(=O)oc2cc(OCCn3cc(CCO[C@H]4O[C@@H]5O[C@@]6(C)CC[C@H]7[C@H](C)CC[C@@H]([C@H]4C)[C@@]57OO6)nn3)ccc12	7.53	2.37	5.28	7.24	–	–	–	–
Cc1c(Cl)c(=O)oc2cc(O[C@H]3O[C@@H]4O[C@@]5(C)CC[C@H]6[C@H](C)CC[C@@H]([C@H]3C)[C@@]46OO5)ccc12	50.5	0.41	1.28	1.4	–	–	–	–
Cc1c(C)c2ccc(OCCCO[C@H]3O[C@@H]4O[C@@]5(C)CC[C@H]6[C@H](C)CC[C@@H]([C@H]3C)[C@@]46OO5)cc2oc1=O	17.1	3.54	8.71	7.92	–	–	–	–
C[C@H]1[C@@H](OCCc2cn(CCOc3ccc4c(C(F)(F)F)cc(=O)oc4c3)nn2)O[C@@H]2O[C@@]3(C)CC[C@H]4[C@H](C)CC[C@@H]1[C@@]24OO3	17.9	4.01	3.58	14.2	–	–	–	–
C[C@H]1[C@@H](O)O[C@@H]2O[C@@]3(C)CC[C@H]4[C@H](C)CC[C@@H]1[C@@]24OO3 [ARTENIMOL]	47.1	18.5	> 100	5.64	–	–	–	–
Cc1c(C)c2ccc(-n3cc(CO[C@H]4O[C@@H]5O[C@@]6(C)CC[C@H]7[C@H](C)CC[C@@H]([C@H]4C)[C@@]57OO6)nn3)cc2oc1=O	23.4	0.02	2.67	4.85	–	–	–	–
Cc1c(C)c2ccc(OCCCn3cc(CCO[C@H]4O[C@@H]5O[C@@]6(C)CC[C@H]7[C@H](C)CC[C@@H]([C@H]4C)[C@@]57OO6)nn3)cc2oc1=O	> 100	0.11	5	33.2	–	–	–	–
Cc1c(C)c2ccc(O[C@H]3O[C@@H]4O[C@@]5(C)CC[C@H]6[C@H](C)CC[C@@H]([C@H]3C)[C@@]46OO5)cc2oc1=O	78.8	30.3	11.8	6.44	–	–	–	–
Cc1cc(=O)oc2cc(OCCO[C@H]3O[C@@H]4O[C@@]5(C)CC[C@H]6[C@H](C)CC[C@@H]([C@H]3C)[C@@]46OO5)ccc12	4.29	3.69	2.35	0.1	–	–	–	–
CC(=O)Nc1nnc(S(N)(=O)=O)s1 [ACETAZOLAMIDE]	> 100	> 100	> 100	> 100	–	–	–	–
Cc1c(F)c(=O)oc2cc(-n3cc(CO[C@H]4O[C@@H]5O[C@@]6(C)CC[C@H]7[C@H](C)CC[C@@H]([C@H]4C)[C@@]57OO6)nn3)ccc12	3.47	7.39	3.35	2.6	–	–	–	–

— ChEMBL document CHEMBL4152206, “Design, synthesis, cytotoxicity and mechanism of novel dihydroartemisinin-coumarin hybrids as potential anti-cancer agents” (Eur J Med Chem, 2018)
